ChEMBL document CHEMBL1153722, “Design, synthesis, and characterization of peptide-based rab geranylgeranyl transferase inhibitors” (J Med Chem, 2009)
Square brackets hold non-standard residues; d marks the D form. Peptide text beside a SMILES is read from it. * marks the point of attachment. Hydrocinnamoyl = O=C(CCc1ccccc1)*; Undecanoyl = CCCCCCCCCCC(=O)*; pGlu = O=C1CC[C@@H](C(=O)O)N1; Nicotinoyl = O=C(c1cccnc1)*; Ac6c = NC1(C(=O)O)CCCCC1; X1 = Fc1ccc(N*)cc1Cl

species: Rattus norvegicus; assay: Inhibition of rat recombinant Rab geranylgeranyltransferase at 100 uM in presence of canine Rab7 and rat REP1 NBD-FPP based continuous fluorimetric assay
Procedure, shortened: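 Continuous fluorometric assay in 96/384-well format: 3 μM Rab7, 3 μM REP1, 9 μM NBD-FPP and 400 nM RabGGTase, with or without inhibitor. […] IC50 was calculated from three independent measurements.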

Point of comparison: `O=C(CCc1ccc(F)cc1)N[C@@H](Cc1ccc(O)cc1)C(=O)NCC(=O)N[C@@H](Cc1ccc(O)cc1)C(=O)NCc1ccc(F)cc1F`, inhibition 89%. Against it:
- O=C(CNC(=O)[C@H](Cc1ccc(O)cc1)NC(=O)c1coc(-c2ccccc2)n1)N[C@@H](Cc1ccccc1)C(=O)O — lower, 65%
- CC(C)C[C@H](NC(=O)[C@H](COC(C)(C)C)NC(=O)[C@H](Cc1ccccc1)NC(=O)c1ccc(-c2ccccc2)cc1)C(N)=O — lower, 48%
- O=C(CNC(=O)[C@H](Cc1ccc(O)cc1)NC(=O)c1ccc(F)cc1)N[C@@H](Cc1ccc(O)cc1)C(=O)Nc1ccc(F)cc1F — higher, 98%
- COC(=O)[C@H](CO)NC(=O)[C@H](Cc1ccccc1)NC(=O)[C@H](CO)NC(=O)C(Br)C(Br)c1ccc(F)cc1 (some centres not stated) — lower, 80%
- NC(=O)CC[C@H](NC(=O)[C@H](Cc1ccccc1)NC(=O)[C@H](CO)NC(=O)CCc1ccccc1)C(=O)Nc1ccc(F)cc1 — lower, 88%
- CC[C@H](C)[C@H](NC(=O)[C@H](Cc1ccccc1)NC(=O)c1cccnc1)C(=O)N[C@@H](CCCNC(=N)N)C(N)=O (Nicotinoyl-Phe-Ile-Arg-NH2) — lower, 79%
- O=C(CNC(=O)[C@H](Cc1ccc(O)cc1)NC(=O)c1coc(-c2ccccc2)n1)N[C@@H](Cc1c[nH]cn1)C(=O)O — lower, 86%
- CC(C)[C@H](NC(=O)c1coc(-c2ccccc2)n1)C(=O)NCC(=O)N[C@@H](Cc1c[nH]cn1)C(=O)Nc1ccc(F)cc1F — lower, 55%
- CC(C)C[C@H](NC(=O)[C@H](COC(C)(C)C)NC(=O)[C@H](Cc1ccccc1)NC(=O)/C=C/c1ccc(F)cc1)C(=O)Nc1nccs1 — higher, 112%
- O=C(CCc1ccccc1)N[C@@H](CO)C(=O)N[C@@H](Cc1ccccc1)C(=O)N[C@@H](CO)C(=O)O (Hydrocinnamoyl-Ser-Phe-Ser-OH) — higher, 95%
- CC(C)C[C@H](NC(=O)/C=C/c1ccccc1)C(=O)N[C@@H](Cc1ccccc1)C(=O)N[C@@H](Cc1ccccc1)C(=O)Nc1ccc(F)cc1F — higher, 93%
- COC(=O)[C@H](Cc1ccc(O)cc1)NC(=O)CCNC(=O)[C@H](Cc1c[nH]cn1)NC(=O)OCc1ccccc1 — lower, 72%
- CC[C@H](C)[C@H](NC(=O)c1ccc(-c2ccccc2)cc1)C(=O)N[C@@H](C(=O)N[C@@H](CCC(N)=O)C(=O)N(C)OC)C(C)C — higher, 109%
- NC(=O)CC[C@H](NC(=O)[C@H](Cc1ccccc1)NC(=O)CNC(=O)CCc1ccccc1)C(=O)Nc1ccc(F)cc1F — higher, 93%
- CC(C)(C)Oc1ccc(C[C@H](NC(=O)CNC(=O)[C@H](Cc2cn(C(c3ccccc3)(c3ccccc3)c3ccccc3)cn2)NC(=O)c2coc(-c3ccccc3)n2)C(=O)O)cc1 — lower, 80%
- O=C(/C=C/c1ccc(F)cc1)N[C@@H](CO)C(=O)N[C@@H](Cc1ccccc1)C(=O)N[C@@H](CO)C(=O)Nc1ccc(F)c(Cl)c1 — the same, 89%
- CCCCCCCCCCC(=O)N[C@@H](Cc1ccc(O)cc1)C(=O)N[C@@H](Cc1c[nH]cn1)C(=O)N[C@@H](Cc1c[nH]cn1)C(N)=O (Undecanoyl-Tyr-His-His-NH2) — lower, 79%
- O=C(CCc1ccc(-c2ccccc2)cc1)N[C@H](Cc1cnc[nH]1)C(=O)N[C@@H](Cc1ccc(O)cc1)C(=O)N[C@@H](Cc1ccccc1)C(=O)O — lower, 48%
- CCOC(=O)[C@H](CCC(N)=O)NC(=O)[C@H](Cc1ccccc1)NC(=O)[C@H](C)NC(=O)CCc1ccccc1 (Hydrocinnamoyl-Ala-Phe-Gln-OEt) — higher, 107%
- O=C(CNC(=O)c1coc(-c2ccccc2)n1)NCC(=O)N[C@@H](Cc1c[nH]cn1)C(=O)Nc1ccc(F)cc1F — higher, 112%
- C[C@@H](NC(=O)CCc1ccccc1)C(=O)N[C@@H](Cc1ccccc1)C(=O)N[C@@H](CCC(=O)O)C(=O)NCCO — higher, 98%
- CCCCCCCCCCCCCCCC(=O)N[C@@H](Cc1ccc(O)cc1)C(=O)N[C@@H](Cc1ccc(O)cc1)C(=O)N[C@@H](Cc1ccc(O)cc1)C(=O)OCCN — higher, 110%
- O=C(CNC(=O)c1coc(-c2ccccc2)n1)N[C@@H](Cc1c[nH]cn1)C(=O)N[C@@H](Cc1ccccc1)C(=O)O — lower, 84%
- C=CCOC(=O)[C@H](Cc1cn(C(c2ccccc2)(c2ccccc2)c2ccccc2)cn1)NC(=O)[C@H](Cc1ccccc1)NC(=O)CNC(=O)c1coc(-c2ccccc2)n1 — lower, 55%
- CCCCCCCCCCCOc1ccc(C(=O)N[C@@H](Cc2c[nH]cn2)C(=O)N[C@@H](Cc2ccc(O)cc2)C(=O)N[C@@H](Cc2ccccc2)C(=O)NCCCCN)cc1 — higher, 127%
- CCCCCCCCCCCCCC(=O)OC[C@H](NC(=O)CNC(=O)[C@H](Cc1ccccc1)NC(=O)c1coc(-c2ccccc2)n1)C(=O)O — lower, 38%
- CON(C)C(=O)[C@H](CCC(N)=O)NC(=O)[C@H](Cc1ccccc1)NC(=O)[C@H](C)NC(=O)CCc1ccccc1 — higher, 112%
- CCCCCCCCCCCC(=O)N[C@@H](Cc1c[nH]cn1)C(=O)N[C@@H](Cc1c[nH]cn1)C(=O)N[C@@H](Cc1ccc(O)cc1)C(=O)NCCCn1ccnc1 — higher, 124%
- C=CCCCCCCCCCOC(=O)[C@H](CCC(N)=O)NC(=O)[C@H](Cc1ccccc1)NC(=O)[C@H](CO)NC(=O)CCc1ccccc1 — higher, 120%
- O=C(/C=C/c1ccc(F)cc1)N[C@@H](CO)C(=O)N[C@@H](Cc1ccccc1)C(=O)N[C@@H](CO)C(=O)O — higher, 99%
- CCCCOC(=O)[C@H](Cc1ccc(O)cc1)NC(=O)CNC(=O)[C@H](Cc1ccc(O)cc1)NC(=O)CCc1ccc(F)cc1 — lower, 47%
- CC(C)C[C@H](NC(=O)[C@@H]1CCC(=O)N1)C(=O)N[C@@H](CCCCN)C(=O)NC1(C(=O)Nc2ccc(F)c(Cl)c2)CCCCC1 ([pGlu]LK[Ac6c]-X1) — higher, 105%
- O=C(CCNC(=O)[C@H](Cc1c[nH]cn1)NC(=O)OCc1ccccc1)N[C@@H](Cc1ccc(O)cc1)C(=O)NCCCn1ccnc1 — lower, 88%
- O=C(CNC(=O)[C@H](Cc1c[nH]cn1)NC(=O)OCc1ccccc1)N[C@@H](Cc1ccc(O)cc1)C(=O)NCCCn1ccnc1 — lower, 85%
- CC(=O)Nc1cc(C(=O)N2CCC[C@H]2C(=O)N[C@@H](C(=O)N[C@@H](CCC(=O)O)C(=O)O)C(C)C)ccc1[N+](=O)[O-] — higher, 95%
- COC(=O)[C@H](CO)NC(=O)[C@H](Cc1ccccc1)NC(=O)[C@H](CO)NC(=O)/C=C/c1ccc(F)cc1 — higher, 98%
- C=CCOC(=O)[C@H](Cc1c[nH]cn1)NC(=O)[C@H](Cc1ccccc1)NC(=O)CNC(=O)C1COC(c2ccccc2)=N1 (some centres not stated) — higher, 106%
- C[C@@H](O)[C@H](NC(=O)/C=C/c1ccccc1)C(=O)N[C@@H](Cc1ccccc1)C(=O)N[C@@H](CCC(N)=O)C(=O)Nc1ccc(F)c(Cl)c1 — higher, 91%
- CN(C(=O)[C@@H](Cc1ccc(O)cc1)NC(=O)OCc1ccccc1)[C@@H](Cc1ccccc1)C(=O)N[C@@H](Cc1ccc(O)cc1)C(=O)O — lower, 46%
- CCCCCCCCCCCOc1ccc(C(=O)N[C@@H](Cc2ccc(O)cc2)C(=O)N[C@@H](Cc2ccc(O)cc2)C(=O)N[C@@H](Cc2ccc(O)cc2)C(=O)OC)cc1 — higher, 102%
- O=C(CCc1ccccc1)N[C@@H](CO)C(=O)N[C@@H](Cc1ccccc1)C(=O)N[C@@H](CO)C(=O)Nc1ccc(N2CCOCC2)cc1 — higher, 95%
- O=C(CNC(=O)[C@H](Cc1c[nH]cn1)NC(=O)c1coc(-c2ccccc2)n1)N[C@@H](Cc1c[nH]c2ccccc12)C(=O)O — lower, 69%
- CCCCCCCCCCCOc1ccc(C(=O)N[C@@H](Cc2ccc(O)cc2)C(=O)N[C@@H](Cc2ccc(O)cc2)C(=O)N[C@@H](Cc2ccc(O)cc2)C(=O)Nc2ccc(F)cc2F)cc1 — higher, 101%
- CC(C)[C@H](NC(=O)c1coc(-c2ccccc2)n1)C(=O)NCC(=O)N[C@@H](Cc1ccc(O)cc1)C(=O)Nc1ccc(F)cc1F — higher, 102%
- CC(C)C[C@H](NC(=O)[C@H](CO)NC(=O)[C@H](Cc1ccccc1)NC(=O)/C=C/c1ccc(F)cc1)C(N)=O — higher, 98%
- CCCCCCCCCCCOc1ccc(C(=O)N[C@@H](Cc2c[nH]cn2)C(=O)N[C@@H](Cc2ccc(O)cc2)C(=O)N[C@@H](Cc2ccccc2)C(=O)O)cc1 — lower, 75%
- O=C(CNC(=O)c1csc(C2CCNCC2)n1)N[C@@H](Cc1ccccc1)C(=O)N[C@@H](Cc1c[nH]cn1)C(=O)O — higher, 124%
- CC[C@H](C)[C@H](NC(=O)/C=C/c1ccc(F)cc1)C(=O)N[C@@H](C)C(=O)N[C@@H](CCC(N)=O)C(=O)OC — lower, 83%
- CCCCCCCCCCCOc1ccc(C(=O)N[C@@H](Cc2c[nH]cn2)C(=O)N[C@@H](Cc2ccc(O)cc2)C(=O)N[C@@H](Cc2ccccc2)C(=O)N(C)OC)cc1 — lower, 65%
- CC[C@H](C)[C@H](NC(=O)/C=C/c1ccc(F)cc1)C(=O)N[C@@H](C)C(=O)N[C@@H](CCC(N)=O)C(=O)O — lower, 83%
- O=C(CNC(=O)[C@H](Cc1ccccc1)NC(=O)c1coc(-c2ccccc2)n1)N[C@@H](CO)C(=O)O — higher, 106%
- CC(C)C[C@H](NC(=O)[C@@H]1CCCN1C(=O)/C=C/c1ccccc1)C(=O)N[C@@H](Cc1ccccc1)C(=O)NC1CCCCC1 — lower, 82%
- CCCCCCCCCCC(=O)N[C@@H](Cc1c[nH]cn1)C(=O)N[C@@H](Cc1c[nH]cn1)C(=O)N[C@@H](Cc1ccc(O)cc1)C(=O)NCc1ccccn1 — lower, 80%
- COC(=O)[C@H](CO)NC(=O)CNC(=O)[C@H](Cc1ccccc1)NC(=O)C1COC(c2ccccc2)=N1 (some centres not stated) — higher, 136%
- COC(=O)CNC(=O)[C@H](CO)NC(=O)[C@H](Cc1ccccc1)NC(=O)C1COC(c2ccccc2)=N1 (some centres not stated) — higher, 114%
- CCCCCCCCCCC(=O)N[C@@H](Cc1c[nH]cn1)C(=O)N[C@@H](Cc1c[nH]cn1)C(=O)N[C@@H](CO)C(=O)NOC(C)(C)C — lower, 52%
- C[C@@H](O)[C@H](NC(=O)/C=C/c1ccccc1)C(=O)N[C@@H](Cc1ccccc1)C(=O)N[C@@H](CCC(N)=O)C(=O)NCCO — higher, 118%
- CCCCCCCCCCC(=O)N[C@@H](Cc1c[nH]cn1)C(=O)N[C@@H](Cc1cnc[nH]1)C(=O)N[C@@H](Cc1ccc(O)cc1)C(=O)OCCN — higher, 97%
- C[C@@H](O)[C@H](NC(=O)/C=C/c1ccccc1)C(=O)N[C@@H](Cc1ccccc1)C(=O)N[C@@H](CCC(N)=O)C(=O)Nc1cccc(Br)n1 — lower, 83%
- CC[C@H](C)[C@H](NC(=O)c1ccc(-c2ccccc2)cc1)C(=O)N[C@@H](C(=O)N[C@@H](CCC(N)=O)C(=O)NNC(=O)OC)C(C)C — higher, 99%
- O=C(CNC(=O)[C@H](Cc1ccc(O)cc1)NC(=O)c1coc(-c2ccccc2)n1)N[C@@H](Cc1c[nH]c2ccccc12)C(=O)O — lower, 59%
